Compound activity: PubChem BioAssay, Broad Institute
PGC1a acetyl inh = lowers PGC1a acetylation signal in U2OS cells; AlphaScreen anti-acetyl-lysine; with virally co-expressed GCN5 acetyltransferase; inhibition, % at 15.6 µM; 350,000 tested, 0.17% active; AID 651687;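 active = every replicate shows inhibition of at least 40%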;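 also: 0% = neutral control wells and 100% = positive control wells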
FGF22 binding = FGF22 (human) thermal shift binding; 340,000 tested, 1.5% active; activity (Tm shift, normalised), % at 9.99 µM; AID 651658; recombinant FGF22 thermal shift, SYPRO orange fluorescence; percent of sucrose octasulfate shift, DMSO zero;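 active = mean Tm shift, scaled 0 neutral to 100 positive control, at about 1.3% or above, every replicate too, limit read from the data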
Target sequence (Q9HCT0 whole entry, looked up): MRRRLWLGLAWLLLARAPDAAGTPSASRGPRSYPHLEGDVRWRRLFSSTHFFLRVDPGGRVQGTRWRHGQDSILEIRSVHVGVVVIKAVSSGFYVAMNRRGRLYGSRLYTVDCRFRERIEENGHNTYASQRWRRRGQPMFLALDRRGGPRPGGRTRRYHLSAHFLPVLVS
Vif imaging = inhibitors of HIV Vif | HEK293T cells, Vif self-association by quenched fluorescence, imaging, 24 h | inhibition, % at 7.49 µM | 340,000 tested, 0.35% active | AID 602346; in the data active = inhibition above about 50%, passing the limit was not always enough
Cneo AK release = Cryptococcus neoformans lysis via adenylate kinase release; 360,000 tested, 0.2% active; AID 651654; C. neoformans lysis, adenylate kinase release luminescence, 4 h; normalised: neutral wells 0, clomiphene wells 100; lysis activity, % at 15 µM;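 active = mean lysis activity across replicates of at least 80%, whatever share of replicates individually reach that level; inactive = mean lysis activity below 80%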
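Material: C. neoformans cells | Amount: Yeast cell density of 5 × 10^6 cells/mL | Medium: Fresh YPD growth medium | Dosing: Single dose | Times: Static 4 h at 37 °C with compound, 1 h detection | Detection: AK luminescence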
Ecoli rRNA inh = inhibitors of bacterial rRNA selective over humanized ribosomes | E. coli WT GFP vs humanized-ribosome RFP mutants, fluorescence, 24 h; active compounds read low; DMSO median 0, no signal -100 | GFP signal change (wild-type ribosome), % (test concentration not listed) | 350,000 tested, 1.6% active | AID 720706;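 active = significant combined selectivity score with lowered wild-type GFP, culture density cut under 30%, mutant RFP and density less affected; inactive = any of these conditions unmet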
PglD DTNB = inhibitors of Campylobacter jejuni PglD acetyltransferase. purified PglD enzyme, DTNB colorimetric CoA detection. inhibition, % at 12.5 µM. 360,000 tested, 0.098% active; in the data active = inhibition above about 16%, passing the limit was not always enough
* = called active by the depositor; ? = inconclusive; . = no result given; ! = not active in a repeat. In the library only some 2.9% were active in any assay of this set; here they are far more common.

SMILES	PGC1a acetyl inh	FGF22 binding	Vif imaging	Cneo AK release	Ecoli rRNA inh	PglD DTNB
O=C1OCC2=C1C(c1ccc(F)cc1)c1cc3c(cc1N2)OCCO3 (stereo not drawn)	19	0	29	.	17	.
CCOC(=O)COn1c(=O)c(-c2ccccc2)[n+]([O-])c2ccccc21	-6	0	76*	3	11	4
CCN1CCN(Cc2ccc(NC(=O)c3ccc(C)c(NC(=O)c4cncc(-c5cccs5)c4)c3)cc2C(F)(F)F)CC1	69*	.	.	0	.	-2
CCNC(=O)C[C@H]1CC[C@@H]2[C@H](COC[C@@H](O)CN2C(=O)c2cc(Cl)cc(Cl)c2)O1	-2	0	.	0	3	3
O=C1CN(S(=O)(=O)c2ccc(Cl)cc2)c2ccccc2N1	5	0	0	2	-22*	-1
O=C(Nc1csc([N+](=O)[O-])c1)Nc1c(Cl)cccc1Cl	-5	0	?	-2	-32*	2
C[C@@H]1CN([C@@H](C)CO)C(=O)c2cc(C#Cc3ccccc3F)cnc2O[C@H]1CN(C)C(=O)Cc1ccccc1	6	0	.	-2	-2	4
O=S(=O)(c1ccccc1)N1CCN=C1SCc1ccc(Cl)c(Cl)c1	.	.	2	.	.	.
COc1ccc(-c2cc(C(F)F)n3ncc(C(=O)Nc4cc(C)on4)c3n2)cc1	.	43*	2	.	13	.
COc1ccc2c3c(n(C)c2c1)[C@H](CO)N(C(=O)CN(C)C)CC31CCN(Cc2cccnc2)CC1	5	0	.	.	1	.
Cc1nnc(N/N=C/c2ccccc2F)n1N	30	0	59*	-1	7	2
COc1ccccc1CNC(=O)C[C@H]1CC[C@H]2[C@@H](COC[C@H](O)CN2C(=O)Nc2ccc(Cl)cc2)O1	8	0	.	-8	-9	-1
CC(=O)c1cccc(NC(=O)CSc2n[nH]c(-c3ccncc3)n2)c1	.	1.7*	-14	1	1	-3
CNC(=O)C[C@@H]1CC[C@H]2[C@@H](COC[C@H](O)CN2C(=O)Nc2ccc3c(c2)OCO3)O1	7	0	.	89*	7	0
CC1(C)CC(Cc2ccc(Cl)nc2)N(C(=O)OC(C)(C)C)C1 (stereo not drawn)	1	44*	-3	-1	-5	0
C[C@H]1CN([C@@H](C)CO)C(=O)c2cc(C3=CCCC3)cnc2O[C@H]1CN(C)C	4	0	.	2	1	-1
Cc1cc(C(=O)COc2ccc(Cl)cc2Br)c(C)n1C	-8	0	-12	.	-45*	.
O=[N+]([O-])c1ccc(N2CCCCC2)nc1N1CCCCC1	16	0	1	-6	-40*	-14
COC(=O)Nc1cc(C(=O)c2ccc(Cl)cc2Cl)c[nH]1	1	0	-12	1	-47*	5
CO[C@@H]1CN(C)C(=O)c2ccc(NC(=O)c3cccc(Oc4ccccc4)c3)cc2OC[C@@H](C)NC[C@H]1C	-26	0	.	-2	-10	3
C=CCn1c(O)c(N=NC(=S)Nc2ccccc2F)c2ccccc21	.	42	-9	.	-21*	.
Cc1cc(C)[n+]2[nH]c(N)c(N=Nc3ccccc3)c2n1	3	0	-3	.	-28*	.
C[C@@H]1CN([C@@H](C)CO)C(=O)c2ccccc2-c2ccccc2CO[C@@H]1CN(C)C(=O)Cc1ccccc1	.	.	.	.	0	.
CC(=O)NNC(=O)CCn1nnc2ccccc21	.	44*	-1	0	.	-4
COc1ccc(NC(=O)N(C)C[C@H]2Oc3ccc(NS(=O)(=O)c4cn(C)cn4)cc3C(=O)N([C@@H](C)CO)C[C@@H]2C)cc1	-5	0	.	-3	2	-2
SMILES	PGC1a acetyl inh	FGF22 binding	Vif imaging	Cneo AK release	Ecoli rRNA inh	PglD DTNB
COc1ccc(CN2CCCC(C(=O)N3CCCC3)C2)c(OC)c1 (stereo not drawn)	-4	0	-12	-1	19	5
Cc1[nH]nc2c1C(c1ccco1)C(C#N)=C(N)O2 (stereo not drawn)	-1	0	45	1	15	4
N#C/C(=C\Nc1ccc(Cl)cn1)S(=O)(=O)c1ccccc1	.	0	-6	.	-35*	.
O=C(N[C@H]1CC[C@@H](CCn2cc(-c3ccccc3)nn2)O[C@H]1CO)c1cnccn1	8	0	.	-1	3	-1
Cc1ccc2nc(-c3cccc(Br)c3)c(Cc3ccccc3)n2c1	-6	0	.	4	-1	1
O=C(C1CCOCC1)N1[C@H](CO)[C@@H](c2ccccc2)C12CN(CCC(F)(F)F)C2	-1	0	.	.	3	.
CC1=NNC(=O)C1CCC(=O)N/N=C(/C)c1ccc([N+](=O)[O-])cc1 (stereo not drawn)	.	43*	-1	0	-6	-4
Cc1noc(C)c1NC(=O)Nc1cccc2c1O[C@@H](CN(C)C(=O)Nc1ccc3c(c1)OCO3)[C@@H](C)CN([C@H](C)CO)C2=O	.	0	-6	5	-28*!	-4
O=C(COC(=O)c1ccc(-c2ccc([N+](=O)[O-])cc2)o1)NC(=O)NC1CCCCC1	2	0	-6	3	-33*	1
COCCNC(=O)Cc1ccc(F)cc1	.	0	3	.	16	.
O=C(N/N=C/c1cn(Cc2cccc(F)c2)c2ccccc12)c1cc(O)cc(O)c1	.	1	-6	-3	-24*	5
C[C@@H]1CN([C@@H](C)CO)S(=O)(=O)c2ccc(-c3ccccc3F)cc2O[C@H]1CN(C)Cc1ccncc1	15	0	.	-2	-38	1
Cc1ccc(S(=O)(=O)N(C)C[C@H]2OCCCC[C@@H](C)Oc3ccc(NC(=O)CCCCCC(=O)Nc4ccccc4N)cc3C(=O)N([C@H](C)CO)C[C@@H]2C)cc1	-12	0	.	.	-1	.
N#Cc1ccc(-c2ccc3c(c2)[C@H]2[C@H](CCN2C(=O)C2CCC2)[C@H](CO)N3)cc1	3	.	.	.	-16	.
COc1ccccc1-c1ccc2c(c1)O[C@@H](CN(C)CC1CC1)[C@@H](C)CN([C@@H](C)CO)S2(=O)=O	3	.	.	.	3	.
C[C@H](CO)N1C[C@H](C)[C@@H](CN(C)C(=O)Nc2ccc(F)cc2)OCCCC[C@H](C)Oc2ccc(N(C)C)cc2C1=O	0	-1	.	-4	-3	0
O=C(NNc1nc2c(F)cccc2s1)c1cc(=O)c2ccccc2o1	-1	-1	23	-1	-51*	-5
CCn1c(SCC(=O)N2CCCC2=O)nnc1-c1cccs1	9	1	.	-1	6	-1
CN1CCC(NC(=O)c2cc(-c3cccc(Br)c3)nc3ccccc23)CC1	-15	0	-8	11	-23*	1
O=C1C(=O)c2c(C(=O)c3ccccc3)coc2-c2ccccc21	4	-1	.	-3	-44*	-4
CCC(=O)N(C)C[C@@H]1Oc2cc(C#CC(C)(C)O)ccc2S(=O)(=O)N([C@@H](C)CO)C[C@H]1C	7	0	.	93*	4	-8
COc1ccc2c3c(n(C)c2c1)[C@H](CO)N(S(C)(=O)=O)CC31CCN(CC2CCCC2)CC1	.	0	.	.	0	.
COc1cccc(N2C(=O)CC(NNC(=O)c3cccs3)C2=O)c1 (stereo not drawn)	-9	0	4	8	9	7
